Test results reported in the array DNA melting data of Ke et al. (doi:10.1101/2024.01.08.574731).

What was measured:
[1] = folding enthalpy; higher = less favourable; fluorescence melt of hairpins on a sequencing array, two-state fit; details: sodium 0.088 M
In short: (§1)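 Melting temperature and folding enthalpy were obtained by bootstrapped two-state fitting. Fits used Cy3 fluorescence of library hairpins with annealed Cy3 and quencher oligos on a sequenced MiSeq flow cell, imaged in 50 mM Na-HEPES pH 8.0, 25 mM NaCl in 2.5 °C steps up to 60 °C and normalised to pre-quench Cy3 and control constructs. Four replicates were combined by inverse-variance weighting, and fitted temperatures were raised by 9.35 °C to match UV melts.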

[2] = melting temperature; fluorescence melt of hairpins on a sequencing array, two-state fit, raised by 9.35 °C to match UV melts; details: sodium 0.088 M
In short: as §1

Row | Sequence | folding enthalpy [1] [kcal/mol] | Tm [2] [°C]
1 | GATCCCTATCGGGATC ((((((....)))))) | -38 | 60.2
2 | GATCCCTATGGGATC ((((((...)))))) | -36.1 | 64.8
3 | GATCCCTCAGGGGATC ((((((....)))))) | -34.6 | 60.6
4 | GATCCCTCATGGGATC ((((((....)))))) | -37 | 62.6
5 | GATCCCTCCAGGGATC ((((((....)))))) | -39.1 | 63.9
6 | GATCCCTCCGGGGATC ((((((....)))))) | -31.3 | 65.3
7 | GATCCCTCCTGGGATC ((((((....)))))) | -37 | 61
8 | GATCCCTCGAGGGATC ((((((....)))))) | -41.7 | 62
9 | GATCCCTCGGGGATC ((((((...)))))) | -34.5 | 62.9
10 | GATCCCTGAGGGGATC ((((((....)))))) | -39.4 | 63
11 | GATCCCTGATGGGATC ((((((....)))))) | -41.1 | 59.8
12 | GATCCCTGCAGGGATC ((((((....)))))) | -37.8 | 66
13 | GATCCCTGTAGGGATC ((((((....)))))) | -41.1 | 65.8
14 | GATCCCTTGCGGGATC ((((((....)))))) | -39.6 | 60.7
15 | GATCCCTTTCGGGATC ((((((....)))))) | -48.2 | 60.1
16 | GATCCCTTTGGGGATC ((((((....)))))) | -46 | 62.8
17 | GATCCCTTTTGGGATC ((((((....)))))) | -38.3 | 60.1
18 | GATCCGAAACGGATC ((((((...)))))) | -35.4 | 57
19 | GATCCGAAATCGGATC ((((((....)))))) | -35.4 | 54.9
20 | GATCCGAAGCCGGATC ((((((....)))))) | -39.6 | 55.4
21 | GATCCGACACGGATC ((((((...)))))) | -35.6 | 59.1
22 | GATCCGACCCGGATC ((((((...)))))) | -39.9 | 56.6
23 | GATCCGACTGCGGATC ((((((....)))))) | -48.8 | 56.1
24 | GATCCGACTTCGGATC ((((((....)))))) | -39.6 | 57.4

Row | Sequence | folding enthalpy [1] [kcal/mol] | Tm [2] [°C]
25 | GATCCGAGCCGGATC ((((((...)))))) | -44.5 | 56.3
26 | GATCCGAGGCCGGATC ((((((....)))))) | -45.5 | 56.4
27 | GATCCGAGGCGGATC ((((((...)))))) | -43.4 | 56.8
28 | GATCCGAGTCCGGATC ((((((....)))))) | -40.2 | 56
29 | GATCCGATAACGGATC ((((((....)))))) | -33.1 | 59.1
30 | GATCCGATCTCGGATC ((((((....)))))) | -40.9 | 62.2
31 | GATCCGATGGCGGATC ((((((....)))))) | -42.8 | 56.6
32 | GATCCGATTCCGGATC ((((((....)))))) | -43.5 | 57.1
33 | GATCCGATTGCGGATC ((((((....)))))) | -38.4 | 56.1
34 | GATCCGCAACGGATC ((((((...)))))) | -33 | 55.8
35 | GATCCGCAAGCGGATC ((((((....)))))) | -39 | 68
36 | GATCCGCAATCGGATC ((((((....)))))) | -35.1 | 56
37 | GATCCGCCACCGGATC ((((((....)))))) | -34.3 | 56.4
38 | GATCCGCCCACGGATC ((((((....)))))) | -43.6 | 59.5
39 | GATCCGCCCCGGATC ((((((...)))))) | -36.8 | 58.4
40 | GATCCGCCCGCGGATC ((((((....)))))) | -38.3 | 68.7
41 | GATCCGCCGGCGGATC ((((((....)))))) | -45.4 | 68.9
42 | GATCCGCGAACGGATC ((((((....)))))) | -42.3 | 58.9
43 | GATCCGCGACCGGATC ((((((....)))))) | -38.4 | 54.8
44 | GATCCGCGATCGGATC ((((((....)))))) | -28.8 | 57.4
45 | GATCCGCGGTCGGATC ((((((....)))))) | -42.7 | 57.2
46 | GATCCGCGTCCGGATC ((((((....)))))) | -41.8 | 57.6
47 | GATCCGCTATCGGATC ((((((....)))))) | -40.2 | 57.2
48 | GATCCGCTCACGGATC ((((((....)))))) | -41.3 | 63.3

Row | Sequence | folding enthalpy [1] [kcal/mol] | Tm [2] [°C]
49 | GATCCGCTCTCGGATC ((((((....)))))) | -33.8 | 60
50 | GATCCGCTTCCGGATC ((((((....)))))) | -38.2 | 57.6
51 | GATCCGCTTTCGGATC ((((((....)))))) | -40.4 | 57.8
52 | GATCCGGCACGGATC ((((((...)))))) | -36 | 69.2
53 | GATCCGGCCCCGGATC ((((((....)))))) | -47.8 | 61.1
54 | GATCCGGCCGCGGATC ((((((....)))))) | -41.5 | 58
55 | GATCCGGCGACGGATC ((((((....)))))) | -33.4 | 67.4
56 | GATCCGGGCTCGGATC ((((((....)))))) | -44.6 | 59.3
57 | GATCCGGGGCCGGATC ((((((....)))))) | -41.4 | 61
58 | GATCCGGGGGCGGATC ((((((....)))))) | -38.3 | 60.1
59 | GATCCGGGTCGGATC ((((((...)))))) | -29.6 | 58.6
60 | GATCCGGTCCCGGATC ((((((....)))))) | -35.4 | 65.3
61 | GATCCGGTGACGGATC ((((((....)))))) | -38.9 | 67.3
62 | GATCCGGTGCGGATC ((((((...)))))) | -45.2 | 57.5
63 | GATCCGGTGGCGGATC ((((((....)))))) | -31.4 | 56.5
64 | GATCCGGTGTCGGATC ((((((....)))))) | -37.2 | 57.6
65 | GATCCGTAAACGGATC ((((((....)))))) | -38.2 | 60.3
66 | GATCCGTACCGGATC ((((((...)))))) | -34.8 | 58.9
67 | GATCCGTATCCGGATC ((((((....)))))) | -39 | 58.2
68 | GATCCGTATCGGATC ((((((...)))))) | -30.3 | 57.3
69 | GATCCGTCCCCGGATC ((((((....)))))) | -32.1 | 56.5
70 | GATCCGTCGTCGGATC ((((((....)))))) | -36.3 | 60.1
71 | GATCCGTGACGGATC ((((((...)))))) | -38.3 | 59.9
72 | GATCCGTGCCCGGATC ((((((....)))))) | -50.9 | 56.6

Row | Sequence | folding enthalpy [1] [kcal/mol] | Tm [2] [°C]
73 | GATCCGTGCGCGGATC ((((((....)))))) | -48.4 | 65
74 | GATCCGTGGCCGGATC ((((((....)))))) | -39.1 | 57.7
75 | GATCCGTTAACGGATC ((((((....)))))) | -43.2 | 64
76 | GATCCGTTACCGGATC ((((((....)))))) | -34.6 | 59.5
77 | GATCCGTTCCCGGATC ((((((....)))))) | -43.4 | 55.7
78 | GATCCGTTCGCGGATC ((((((....)))))) | -50.4 | 61.3
79 | GATCCGTTCTCGGATC ((((((....)))))) | -42.2 | 60.7
80 | GATCCTAAAAAGGATC ((((((....)))))) | -27.9 | 47.6
81 | GATCCTAAGTAGGATC ((((((....)))))) | -39.5 | 51.7
82 | GATCCTAATAAGGATC ((((((....)))))) | -40.1 | 50.8
83 | GATCCTACAAGGATC ((((((...)))))) | -33.6 | 54.5
84 | GATCCTACACAGGATC ((((((....)))))) | -35.9 | 51.6
85 | GATCCTACCAAGGATC ((((((....)))))) | -38.1 | 53.2
86 | GATCCTACCCAGGATC ((((((....)))))) | -39.9 | 51.2
87 | GATCCTACTAAGGATC ((((((....)))))) | -35.1 | 52.5
88 | GATCCTAGAAAGGATC ((((((....)))))) | -30.6 | 48.5
89 | GATCCTAGCTAGGATC ((((((....)))))) | -56.9 | 54.1
90 | GATCCTAGGTAGGATC ((((((....)))))) | -38.7 | 52.9
91 | GATCCTAGTAAGGATC ((((((....)))))) | -41.1 | 52.2
92 | GATCCTAGTAGGATC ((((((...)))))) | -34.1 | 52.4
93 | GATCCTAGTGAGGATC ((((((....)))))) | -36.2 | 50.9
94 | GATCCTAGTTAGGATC ((((((....)))))) | -33.7 | 51.7
95 | GATCCTATCAGGATC ((((((...)))))) | -35.7 | 57.2
96 | GATCCTATTAGGATC ((((((...)))))) | -34.6 | 53.4
